# Screens (PubChem)
# Most compounds without a hit are left out; they make up all but 4.7% or so of the library.
# NR3A LBD binder – modulators (binders) of human NR3A ligand-binding domain; 340,000 tested, 2.5% active; AID 1259313; Tm shift relative to glycine control, % at 25 µM; NR3A LBD differential scanning fluorimetry, Tm shift; 0% = protein alone, 100% = glycine-bound protein;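 active = melting temperature shift of at least 10% of the positive control shift, at one fixed dose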
# ADAM10 inh – inhibitors of human ADAM10; O14672; recombinant ADAM10, EDANS/DABCYL FRET peptide cleavage, 3 h; inhibition, % at 7 µM; 370,000 tested, 0.62% active; AID 720582;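 active = inhibition above a per-campaign cutoff equal to the mean of compounds falling between control-based bounds plus 3 SD, cut at about 20% in these data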
# Target sequence (O14672 214-748 limits assumed): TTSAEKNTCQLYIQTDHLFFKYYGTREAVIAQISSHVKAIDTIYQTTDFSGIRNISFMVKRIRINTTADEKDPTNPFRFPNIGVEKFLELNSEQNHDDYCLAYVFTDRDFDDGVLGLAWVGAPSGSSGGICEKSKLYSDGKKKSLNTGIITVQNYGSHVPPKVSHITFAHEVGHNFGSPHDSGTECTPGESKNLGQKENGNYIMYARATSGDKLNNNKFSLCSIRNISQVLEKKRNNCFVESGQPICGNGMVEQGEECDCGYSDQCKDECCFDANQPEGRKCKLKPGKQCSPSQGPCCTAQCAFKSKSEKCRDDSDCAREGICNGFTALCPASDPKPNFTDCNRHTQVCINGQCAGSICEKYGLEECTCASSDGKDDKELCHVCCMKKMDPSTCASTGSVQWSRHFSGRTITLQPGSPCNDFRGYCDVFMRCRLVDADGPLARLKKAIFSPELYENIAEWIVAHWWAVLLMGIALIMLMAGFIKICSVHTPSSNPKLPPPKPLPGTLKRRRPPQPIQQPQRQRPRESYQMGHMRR
# MT1-MMP act inh – MT1-MMP (human) activation inhibition. P50281. HT1080 RFP-PRO-GFP cells, GFP/RFP ratio fluorescence, overnight; percent of plate control window, DMSO zero. GFP/RFP ratio change, % at 20 µM. 360,000 tested, 0.061% active. AID 651647;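 active = GFP/RFP ratio change of at least 30% with cell ATP level not reduced by more than half and red fluorescence within 50% of control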
#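 system = RFP-PRO-GFP reporter HT1080 cells | dosing = 20 µM single dose, 1% DMSO | timing = overnight cell settling, then overnight compound exposure, 37 °C, 5% CO2 | read-out basis = GFP/RFP fluorescence ratio | controls = DMSO and RFP-L50D-GFP cell wells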
# ADAM17 inh – ADAM17 inhibition, QFRET primary screen; recombinant ADAM17, EDANS/DABCYL FRET peptide cleavage; AID 720648; 370,000 tested, 0.83% active; inhibition, % at 6.95 µM;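 active = inhibition above the mean of compounds lying between control limits plus 3 SD, set per campaign, cut at about 8.5% in these data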
# SKN-1 block – inhibitors of C. elegans SKN-1; C. elegans VP596 Pgst-4::GFP/RFP ratio, acrylamide-induced, 24 h; inhibition, % at 21.8 µM; 360,000 tested, 0.49% active;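 active = interference check ratio from 0.5 to 1.5 plus GFP to RFP signal ratio inhibition reaching or exceeding a fixed threshold, cut at about 30% in these data, passing the limit was not always enough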
# MPTP block – blocks calcium-induced mitochondrial swelling | isolated mouse mitochondria, Ca2+ swelling absorbance, 30 min | inhibition, % at 10 µM | 360,000 tested, 1.4% active | AID 602449;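 active = inhibition of 50% or more, scaled per plate between neutral and stimulator controls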
# Numbers stand for hits; n = inactive; x = no result given.
SMILES,NR3A LBD binder,ADAM10 inh,MT1-MMP act inh,ADAM17 inh,SKN-1 block,MPTP block
O=C(CSc1nc(-c2ccc(Cl)cc2)[nH]c(=O)n1)Nc1cccc(Cl)c1,12,n,n,n,n,n
CCc1ccc2nc(NC(=O)CN3C(=O)NC4(CCCC4)C3=O)sc2c1,11.2,n,n,n,n,n
c1ccc(OCCNc2nc(NCC3CC3)nc3ccsc23)cc1,x,n,n,n,n,n
COc1ccccc1NC(=S)N1C2CCC1CC(NC(=O)NC13CC4CC(CC(C4)C1)C3)C2 (centres undefined),n,n,n,n,n,n
COc1ccc(/C=N/n2cnc3c(sc(=S)n3-c3ccccc3)c2=O)cc1,16,n,n,n,n,n
NC(=O)CSc1nnc(-c2ccc(S(=O)(=O)N3CCCC3)cc2)n1Cc1ccco1,11,x,n,x,n,n
COc1ccc(CCNC(=O)CN(c2ccc(OC)c(OC)c2)S(C)(=O)=O)cc1OC,n,n,n,n,n,n
O=C(Nc1ccc(-c2noc(-c3cccs3)n2)cc1)c1cccnc1,28.2,n,n,n,n,n
Cc1ccc(-c2nnc(N3CCCCCC3)c3ccccc23)cc1,n,n,n,n,n,n
Cc1c(C(=O)N2CCOCC2)cc(C(C)(C)C)n1-c1ccccc1,n,n,n,n,n,n
Cc1cccc(NC(=O)c2ccccn2)c1C,n,n,n,n,n,n
Nc1ccc(-c2nc3ccc(N)cc3s2)cc1,n,n,n,n,n,n
CCOC(=O)C(=O)/C(=C\N(C)C)c1onc(-c2ccccc2)c1C(=O)OC,n,n,n,n,n,n
Nc1cccc(C(=O)OCC(=O)Nc2cccc3c2C(=O)c2ccccc2C3=O)c1,33,n,n,n,n,n
N/C(=N\OC(=O)Cc1cccs1)c1ccc(Cl)cc1,n,n,n,n,57.2,n
COc1ccc(CNS(=O)(=O)c2ccc(F)c(C(=O)Nc3ccc(OC)cc3)c2)cc1,n,n,n,n,n,n
Cc1cc2cc(CN(Cc3ccco3)C(=S)NCC3CCCO3)c(=O)[nH]c2cc1C (centres undefined),n,n,n,n,n,n
O=C(O)CSc1nnc(-c2ccc(S(=O)(=O)N3CCCC3)cc2)n1Cc1ccco1,n,n,n,n,n,n
COc1ccc(-c2nc(SC(C)C(=O)NC3CC3)n[nH]2)cc1 (centres undefined),n,n,n,n,n,n
Cc1ccc2c(C)[nH]c(=O)cc2c1,n,n,n,n,n,n
CC(=O)Nc1ccccc1OCCCN1CCC(C(O)(c2ccccc2)c2ccccc2)CC1,x,n,n,n,n,n
CC1=CN2C(=NC(=O)CC2(C)C(=O)N(CC(=O)NC2CCCC2)c2cc(C)cc(C)c2)C=C1 (centres undefined),n,n,n,n,n,n
CN(CCO)c1cc(N2CCCCC2)c2nonc2c1[N+](=O)[O-],n,n,n,n,n,n
N#CC(C(=O)Nc1ccc(Cl)cc1)=C1Nc2ccccc2N1,24,n,n,n,n,n
COc1cc(/C=C2/C(=O)NN(c3ccccc3)C2=O)cc(Br)c1O,n,n,n,n,n,n
SMILES,NR3A LBD binder,ADAM10 inh,MT1-MMP act inh,ADAM17 inh,SKN-1 block,MPTP block
COC(=O)c1cccc(NC(=O)/C=C/c2ccc3c(c2)OCO3)c1,16,n,n,n,n,n
COc1ccc2nc(SCC(=O)NCc3ccccc3)[nH]c2c1,n,n,n,n,n,n
Cc1ccnc(NC(c2ccccc2)c2ccc3cccnc3c2O)c1 (centres undefined),147.9,n,n,n,n,n
CC1CCc2nc(NC(=O)Nc3ccc4c(c3)OCO4)sc2C1 (centres undefined),31,n,n,n,n,n
COc1ccc(NC(=O)c2ccc(N3C(=O)C4CC=C(Cl)CC4C3=O)cc2)cc1 (centres undefined),18,n,n,n,n,n
Cc1ccc(-n2nc3ccc(NC(=O)/C=C/c4ccco4)cc3n2)cc1,24,n,n,n,n,n
CN1CCN(CCCCC(=O)c2ccccc2)CC1,n,n,n,n,n,n
O=C(Nc1ccccc1)OCCOc1ccccc1Br,n,n,n,n,n,n
O=C(Nc1cccc2ccccc12)N1CCOCC1,17.3,n,n,n,n,n
Cc1nn(CC(=O)Nc2nccs2)c(C)c1[N+](=O)[O-],n,n,n,n,n,n
Oc1ccc(C[C@@H](CN2CCC[C@@H]2CN2C(=S)NC[C@@H]2Cc2ccccc2)N2C[C@H](Cc3ccccc3)N(CCc3ccccc3)C2=S)cc1,x,n,n,n,n,n
C=CCN(CC=C)C(=O)Nc1cc(Cl)ccc1OC,n,n,n,n,n,n
Cc1ccnc(N2C(=O)c3ccccc3C2Nc2ccccc2Cl)c1 (centres undefined),n,n,n,n,n,n
COc1ccc(C)cc1NC(=O)C(Sc1nnc(Nc2cc(C)ccc2OC)s1)c1ccccc1 (centres undefined),n,n,n,n,n,n
O=C(NC1CC1)c1cc(-c2ccc(Br)cc2)nc2ccccc12,n,n,n,n,36.0,n
CCCCn1c(N)c(N(CC(C)C)C(=O)CSc2nnc(-c3ccc(Cl)cc3)o2)c(=O)[nH]c1=O,10.1,n,n,n,n,n
O=C(/C=C/Nc1ccc(Br)cc1F)c1ccco1,n,n,n,n,76.4,n
COc1ccc(/C=N/Nc2ncnc3sc(C)c(C)c23)cc1,n,n,n,n,n,n
CC(=O)c1cccc(NC(=O)Nc2ccc3c(c2)CCC3)c1,22,n,n,n,n,n
C=CCOc1ccc(/C=C2\C(=N)N3N=C(S(=O)(=O)CC)SC3=NC2=O)cc1OC,11,n,n,n,n,n
O=C(Cc1cccs1)Nc1ccc(-c2nc3ccccc3[nH]2)cc1,32,n,n,n,n,n
CCOc1ccc(-c2cc(C(=O)NCc3ccc(C(F)(F)F)cc3)[nH]n2)c(C)c1,x,n,n,n,n,n
COc1ccc(C(=O)Nc2ccc(C(=O)NCCc3ccccc3)cc2)cc1,22,n,n,n,n,n
COc1ccc(NC(=O)c2ccc(C)cc2)cc1,42,n,n,n,n,n
COc1cc(OC)c(NC(=O)C2CCCO2)cc1Cl (centres undefined),n,n,n,n,n,n
CCOc1ccc2nc3ccc4[nH]onc4c3c2c1,30.8,n,n,n,n,n
O=C(Nc1cccc(F)c1)c1cccnc1NCCc1ccccc1,16.5,n,n,n,n,n
CC(C)(C)c1ccc(C#C[C@@H]2C=C[C@@H](O)[C@@H](COC(=O)Nc3ccccc3)O2)cc1,x,n,x,n,x,x
